Results reported in ChEMBL document CHEMBL3872202, “Synthesis and biofilm formation reduction of pyrazole-4-carboxamide derivatives in some Staphylococcus aureus strains” (Eur J Med Chem, 2016).

Assays:
Staphylococcus aureus [1] = assay: Antibiofilm activity against Staphylococcus aureus ATCC 25923 after 24 hrs by crystal-violet stain based assay; type: functional; conditions: ATCC 25923, 24 h
Method in brief: (§1)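 Biofilm prevention: diluted bacterial suspension (OD about 0.040 at 570 nm) with sub-MIC concentrations from 300 to 0.3 added at time zero, 37 °C for 24 h in 24-well polystyrene plates. Wells washed three times with PBS, stained with 0.1% crystal violet for 30 min, and the stain redissolved in ethanol. OD read at 600 nm. Percent inhibition taken against untreated control wells. Triplicate, repeated at least twice.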

Staphylococcus aureus [2] = assay: Inhibition of Staphylococcus aureus ATCC 6538 planktonic growth at 250 uM after 24 hrs by microbroth dilution method
Staphylococcus aureus [3] = assay: Inhibition of Staphylococcus aureus ATCC 25923 planktonic growth at 250 uM after 24 hrs by microbroth dilution method
Staphylococcus aureus [4] = assay: Antibiofilm activity against Staphylococcus aureus ATCC 6538 after 24 hrs by crystal-violet stain based assay; type: functional; conditions: ATCC 6538, 24 h; method in brief: as §1
Staphylococcus aureus [5] = assay: Inhibition of Staphylococcus aureus ATCC 29213 planktonic growth at 250 uM after 24 hrs by microbroth dilution method
Staphylococcus aureus [6] = assay: Antibiofilm activity against Staphylococcus aureus ATCC 29213 after 24 hrs by crystal-violet stain based assay; type: functional; conditions: ATCC 29213, 24 h; method in brief: as §1
[7] = Toxicity in Galleria mellonella assessed as effect on time to pupation at 1 mg/kg administered as single dose measured every 24 hrs for 72 hrs; type: organism-based; conditions: in vivo
Method in brief: (§2)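 Uninfected larvae given a single 1 mg/kg injection in PBS with 3% DMSO, alongside untreated and vehicle-only groups, three replicates of four larvae each. Larvae kept in starvation and monitored for weight loss and time to pupation/chrysalis formation as sub-lethal endpoints. Groups compared statistically.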

[8] = Toxicity in Galleria mellonella assessed as effect on larval survival at 1 mg/kg administered as single dose measured every 24 hrs for 72 hrs; type: organism-based; conditions: in vivo
Method in brief: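 Larvae held at 37 °C and given a single 1 mg/kg injection in PBS with 3% DMSO. Controls were untreated larvae and vehicle-injected larvae. Three replicates of four larvae per group. Survival checked at 24, 48 and 72 h after injection. Results given as mean with SD and compared by post hoc Tukey test (P < 0.05).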

Staphylococcus aureus [9] = assay: Antivirulence activity against Staphylococcus aureus ATCC 29213 infected in Galleria mellonella larvae assessed as increase in larvae survival at 1 mg/kg administered as single dose pretreated for 1 hr followed by bacterial infection measured every 24 hrs for 72 hrs relative to control; type: functional
Method in brief: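 Galleria mellonella larvae given a single 1 mg/kg injection in PBS with 3% DMSO 1 h before inoculation with live S. aureus ATCC 29213, injected into alternate prolegs. Controls: untouched larvae, uninfected vehicle-injected larvae, uninfected compound-treated larvae, and vehicle-pretreated infected larvae. Larvae held at 37 °C, survival checked at 24, 48 and 72 h. Three replicates of four larvae per group, Tukey post hoc test.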

[10] = Toxicity in Galleria mellonella assessed as effect on larval weight at 1 mg/kg administered as single dose measured every 24 hrs for 72 hrs; type: organism-based; conditions: in vivo; method in brief: as §2
Staphylococcus aureus [11] = assay: Antibiofilm activity against Staphylococcus aureus ATCC 6538 after 24 hrs by safranin staining based assay; type: functional; conditions: ATCC 6538, 24 h
Staphylococcus aureus [12] = assay: Antibiofilm activity against Staphylococcus aureus ATCC 25923 after 24 hrs by safranin staining based assay; type: functional; conditions: ATCC 25923, 24 h
Staphylococcus aureus [13] = assay: Antibiofilm activity against Staphylococcus aureus ATCC 29213 after 24 hrs by safranin staining based assay; type: functional; conditions: ATCC 29213, 24 h

| Compound | IC50 (Staphylococcus aureus [1]) [µM] | growth inhibition (GI) (Staphylococcus aureus [2]) | growth inhibition (GI) (Staphylococcus aureus [3]) | IC50 (Staphylococcus aureus [4]) [µM] | growth inhibition (GI) (Staphylococcus aureus [5]) | IC50 (Staphylococcus aureus [6]) [µM] | Activity [7] | Activity [8] | fold change (FC) (Staphylococcus aureus [9]) | Activity [10] | IC50 (Staphylococcus aureus [11]) [µM] | IC50 (Staphylococcus aureus [12]) [µM] | IC50 (Staphylococcus aureus [13]) [µM] |
| --- | --- | --- | --- | --- | --- | --- | --- | --- | --- | --- | --- | --- | --- |
| CCOC(=O)c1cnn(-c2ccccn2)c1N | 102 | Non-Toxic | Non-Toxic | 91 | Non-Toxic | 31 |  |  |  |  |  |  |  |
| CCOC(=O)c1cnn(-c2ccccc2)c1N | 222 | Non-Toxic | Non-Toxic | 95 | Non-Toxic | 34 |  |  |  |  |  |  |  |
| Cc1c(C(=O)Nc2ccccc2)cnn1-c1ccccc1 | 112 | Non-Toxic | Non-Toxic | 77 | Non-Toxic | 309 |  |  |  |  |  |  |  |
| Cc1c(C(=O)Nc2ccccc2)cnn1-c1cccc([N+](=O)[O-])c1 | 64 | Non-Toxic | Non-Toxic | 90 | Non-Toxic | 46 |  |  |  |  |  |  |  |
| CC(=O)/C(=C\NNc1cc(Cl)ccc1Cl)C(=O)Nc1ccccc1 | 2.3 | Non-Toxic | Non-Toxic | 32 | Non-Toxic | 2.5 | Non-Toxic | Non-Toxic | 1.6 | Non-Toxic |  |  |  |
| Cc1cc(C(=O)Nc2ccccc2)n(-c2ccccc2)n1 | 74 | Non-Toxic | Non-Toxic | 54 | Non-Toxic | 123 |  |  |  |  |  |  |  |
| CCOC(=O)c1c(C)n[nH]c1N | 378 | Non-Toxic | Non-Toxic | 82 | Non-Toxic | 62 |  |  |  |  |  |  |  |
| Cc1c(C(=O)Nc2ccccc2)cnn1-c1cc(Cl)ccc1Cl | 92 | Non-Toxic | Non-Toxic |  | Non-Toxic | 52 |  |  |  |  |  |  |  |
| Cc1c(C(=O)Nc2ccccc2)cnn1-c1cccc(Cl)c1 | 161 | Non-Toxic | Non-Toxic | 103 | Non-Toxic | 169 |  |  |  |  |  |  |  |
| CCOC(=O)/C(=N/Nc1cccc(C)c1)C(=O)c1cc(C)nn1CC |  |  |  |  |  |  |  |  |  |  | 43 | 10 | 1.7 |
| Cc1c(C(=O)Nc2ccccc2)cnn1-c1cc(F)ccc1F | 61 | Non-Toxic | Non-Toxic | 81 | Non-Toxic | 89 |  |  |  |  |  |  |  |
| CCn1nc(C)cc1C(=O)/C(=N\Nc1cccc(Cl)c1)C(=O)O |  |  |  |  |  |  |  |  |  |  | 11 | 20 | 16 |
| CCOC(=O)c1cnn(-c2ccc(S(N)(=O)=O)cc2)c1N | 77 | Non-Toxic | Non-Toxic | 142 | Non-Toxic | 28 |  |  |  |  |  |  |  |
| Cc1c(C(=O)Nc2ccccc2)cnn1-c1ccc([N+](=O)[O-])cc1 | 434 | Non-Toxic | Non-Toxic | 55 | Non-Toxic | 127 |  |  |  |  |  |  |  |
| Cc1c(C(=O)Nc2ccccc2)cnn1-c1ccc(Cl)cc1 | 552 | Non-Toxic | Non-Toxic | 30 | Non-Toxic | 38 |  |  |  |  |  |  |  |
| Cc1cc(C(=O)Nc2ccccc2)nn1-c1ccccc1 | 76 | Non-Toxic | Non-Toxic | 64 | Non-Toxic | 54 |  |  |  |  |  |  |  |
| CCOC(=O)/C(=N/Nc1ccccc1F)C(=O)c1cc(C)nn1CC |  |  |  |  |  |  |  |  |  |  | 0.9 | 42 | 13 |
| Cc1c(C(=O)Nc2ccccc2)cnn1-c1ccc(C(F)(F)F)cc1 | 64 | Non-Toxic | Non-Toxic |  | Non-Toxic | 46 |  |  |  |  |  |  |  |
| CCOC(=O)c1cnn(C)c1N | 159 | Non-Toxic | Non-Toxic |  | Non-Toxic | 152 |  |  |  |  |  |  |  |
| CCOC(=O)c1cn[nH]c1N | 213 | Non-Toxic | Non-Toxic | 85 | Non-Toxic | 83 |  |  |  |  |  |  |  |
